# Experimental data collected from several papers.
# Lines come from different studies, so protocols differ.
# Target: Serine/threonine-protein kinase TNNI3K (TNNI3K, Homo sapiens, UniProt Q59H18)
# One construct used (Q59H18 1-835): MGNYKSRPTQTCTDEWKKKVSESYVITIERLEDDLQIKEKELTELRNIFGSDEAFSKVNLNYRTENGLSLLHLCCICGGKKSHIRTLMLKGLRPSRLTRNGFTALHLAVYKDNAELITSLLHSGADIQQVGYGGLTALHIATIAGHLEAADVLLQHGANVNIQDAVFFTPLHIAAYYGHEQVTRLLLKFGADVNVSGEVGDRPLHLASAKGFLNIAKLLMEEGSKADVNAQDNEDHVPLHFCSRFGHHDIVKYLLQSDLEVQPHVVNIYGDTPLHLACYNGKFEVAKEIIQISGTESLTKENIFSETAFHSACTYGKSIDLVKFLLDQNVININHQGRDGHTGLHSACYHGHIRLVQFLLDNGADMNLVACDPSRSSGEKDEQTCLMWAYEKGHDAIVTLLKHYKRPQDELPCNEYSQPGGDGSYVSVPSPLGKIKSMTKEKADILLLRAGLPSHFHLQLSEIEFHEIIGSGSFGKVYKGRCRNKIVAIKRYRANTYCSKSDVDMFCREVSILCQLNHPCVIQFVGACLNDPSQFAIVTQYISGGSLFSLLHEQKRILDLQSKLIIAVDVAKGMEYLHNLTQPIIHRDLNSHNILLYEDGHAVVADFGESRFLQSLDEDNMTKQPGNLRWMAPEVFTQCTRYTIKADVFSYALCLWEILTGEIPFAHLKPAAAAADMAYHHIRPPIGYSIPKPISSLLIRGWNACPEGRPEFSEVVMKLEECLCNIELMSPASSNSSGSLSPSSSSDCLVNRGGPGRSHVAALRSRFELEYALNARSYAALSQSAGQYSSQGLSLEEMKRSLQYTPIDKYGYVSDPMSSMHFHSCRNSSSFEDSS
SMILES,test,conditions,remaining binding [%]
C[C@H]1CCN(c2nccc(-c3cnn4ncccc34)n2)C1,binding,1 µM,100
C=CC(=O)N1CCC(C(=O)NCC(=O)N2CCN(c3nc(-c4cnc(N)nc4C(F)F)nc(N4CCOCC4)n3)CC2)CC1,"binding, competition with immobilised ligand",1 µM,100
Cc1noc([C@H]2C[C@@H](c3ccc(C(F)(F)F)cc3)CN(C(=O)N3CCS(=O)(=O)C3)C2)n1,"cell-free assay, competition with immobilised ligand",1 µM,100
COc1ncc2cc3ccccc3nc2c1C#N,"cell-free assay, competition with immobilised ligand",5 µM,100
Cc1nc(C2CCN(C(=O)c3ccc(OC(F)(F)F)cc3N)CC2)c2ncc(N3CCN(C)CC3)cc2n1,"cell-free assay, competition with immobilised ligand",1 µM,100
CC1CCCN1c1nccc(-c2cnn3ncccc23)n1 (stereo not shown),binding,1 µM,99
COc1ccc2c(O[C@@H]3C[C@H]4C(=O)N[C@]5(C(=O)O)CC5/C=C\CCCCC[C@H](NC(=O)OC5CCCC5)C(=O)N4C3)cc(-c3csc(NC(=O)C(C)C)n3)nc2c1C (stereo partly shown),"cell-free assay, competition with immobilised ligand",1 µM,100
CCN1CCN(Cc2ccc(C(=O)Nc3ccc(C)c(Oc4ccc5c(c4)CC(=O)N5)c3)cc2C(F)(F)F)CC1,"binding, competition with immobilised ligand",1 µM,88
CCCCN(CCCC)C(=O)CN1C[C@H](c2cc(OC)c3c(c2)OCO3)[C@@H](C(=O)O)[C@@H]1CC(C)(C)CCC,"cell-free assay, competition with immobilised ligand",1 µM,100
CN(C)c1nccc(-c2cnn3ncccc23)n1,binding,1 µM,100
O=C(NCCCN1CCOCC1)c1ccc(Nc2ncc(Cl)c(-c3ccc(Cl)s3)n2)cc1,"binding, competition with immobilised ligand",1 µM,78
Nc1cnc(N2CCc3cc(S(=O)(=O)Nc4c(F)cc(Cl)cc4F)cc(N4CCCC4=O)c32)nc1,"binding, competition with immobilised ligand",1 µM,49
c1cncc(-c2cccc(Nc3nccc(NC4CCCCC4)n3)c2)c1,"binding, competition with immobilised ligand",10 µM,95
c1cnn2ncc(-c3ccnc(N4CCC45COC5)n3)c2c1,binding,1 µM,100
O=C(Nc1c[nH]nc1C(=O)NC1CCNCC1)c1cc(F)cc(F)c1,"binding, competition with immobilised ligand",1 µM,95
N[C@H]1CCN(c2nccc(-c3cnn4ncccc34)n2)C1,binding,1 µM,100
CNC(=O)[C@@H]1CC[C@@H](n2c(-c3ccc4cnccc4c3)nc3ccc(C(=O)NCc4cccc(C(N)=O)c4)cc32)C1,"binding, competition with immobilised ligand",1 µM,100
CS(=O)(=O)N1CCCC(NC(=O)[C@H](CCC2CCCCC2)NC(=O)c2ccc(CNc3ncnc4c3nnn4-c3ccccc3)cc2)C1 (stereo partly shown),"cell-free assay, competition with immobilised ligand",0.1 µM,63
COc1ccnn2ncc(-c3ccnc(N(C)C)n3)c12,binding,1 µM,93
Cc1cnc(Nc2ccc(C(=O)N3CCC(N4CCCC4)CC3)cc2)nc1-c1cc2ccccc2s1,"binding, competition with immobilised ligand",1 µM,31
CN(C)c1ncc(F)c(-c2cnn3ncccc23)n1,binding,1 µM,100
O=C(c1ccc(Nc2ncc(Cl)c(-c3ccc(Cl)s3)n2)cc1)N1CCC(N2CCCC2)CC1,"binding, competition with immobilised ligand",1 µM,50
